ChEMBL document CHEMBL1121839, “Synthesis of spiro[isobenzofuran-1(3H),4'-piperidines] as potential central nervous system agents. 6. Synthesis, 13C NMR, and biological evaluation of cis- and trans-4-amino-3'-arylspiro[cyclohexane-1,1'(3'H)-isobenzofuran] derivatives” (1981)

How the values were obtained:
Format in all cases: functional
Mus musculus = assay: Inhibition of tetrabenazine-induced ptosis in mice following i.p. administration.; details: ip
Method in brief: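 Male CD-1 mice, groups of five, received compound i.p.; tetrabenazine methanesulfonate 40 mg/kg i.p. followed 30 min later. After another 30 min, mice were housed singly and ptosis was scored (eyes closed 2, half open 1, open 0). ED50 and 95% confidence intervals came from linear regression of ptosis scores.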

Rattus norvegicus [1] = assay: Percent potentiation of L-5-hydroxytryptophan-induced seizures (head-twitching) at 10 mg/kg i.p. in rats; details: route intraperitoneal
Method in brief: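 Male Wistar rats, groups of six, got pargyline HCl 75 mg/kg s.c. 4 h before testing and test drug i.p. (10 mL/kg) 30 min before. L-5-hydroxytryptophan 1 mg/kg i.p. in distilled water was then given. Rats were observed 5 min later for head motion and coarse tremors; continuous forelimb clonus counted as potentiation, normalized as percent versus vehicle control.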

Rattus norvegicus [2] = assay: Effective concentration required for potentiation of L-5-hydroxytryptophan-induced seizures (head-twitching) in rats (administered intraperitoneally); details: ip
Method in brief: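 Male Wistar rats, groups of six, pretreated with pargyline HCl 75 mg/kg sc 4 h before testing. Test drug given ip (10 mL/kg) 30 min before testing, then L-5-hydroxytryptophan 1 mg/kg ip in distilled water. Head motion and coarse tremors were scored 5 min later, with continuous forelimb clonus counted as potentiation. Results are expressed as normalized percent potentiation versus vehicle control.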

`CN(C)[C@H]1CC[C@]2(CC1)OCc1ccccc12` gave an ED50 (Mus musculus) greater than 20 mg/kg and a Potentiation (Rattus norvegicus [1]) of 0%.

In the case of `CC1O[C@]2(CC[C@@H](N(C)C)CC2)c2ccccc21` (stereo not given in full), the ED50 (Mus musculus) is reported as 20 mg/kg and the Potentiation (Rattus norvegicus [1]) is reported as 0%.

For `CN[C@H]1CC[C@]2(CC1)OC(c1ccc(Cl)cc1)c1ccccc12` (stereo not given in full), the ED50 (Mus musculus) was greater than 20 mg/kg and the Potentiation (Rattus norvegicus [1]) was 0%.

With `CCCC1(c2ccccc2)O[C@]2(CC[C@@H](N(C)C)CC2)c2ccccc21` (stereo not given in full) the ED50 (Mus musculus) was greater than 20 mg/kg and the Potentiation (Rattus norvegicus [1]) was 0%.

For `CN(C)[C@H]1CC[C@@]2(CC1)OC(c1ccccc1)c1ccccc12` (stereo not given in full), the ED50 (Mus musculus) was greater than 20 mg/kg and the Potentiation (Rattus norvegicus [1]) was 0%.

With `CN[C@H]1CC[C@]2(CC1)OC(c1ccccc1)c1ccccc12` (stereo not given in full) the ED50 (Mus musculus) was 2 mg/kg and the Potentiation (Rattus norvegicus [1]) was 0%.

`CN[C@H]1CC[C@]2(CC1)OC(c1ccc(F)cc1)c1ccccc12` (stereo not given in full) showed an ED50 (Mus musculus) of 20 mg/kg and a Potentiation (Rattus norvegicus [1]) of 0%.

`CN[C@H]1CC[C@@]2(CC1)OC(c1ccccc1)c1ccccc12` (stereo not given in full) showed an ED50 (Mus musculus) greater than 20 mg/kg and a Potentiation (Rattus norvegicus [1]) of 50%.

Molecule `CN[C@H]1CC[C@]2(CC1)OC(c1ccccc1C)c1ccccc12` (stereo not given in full) has an ED50 (Mus musculus) greater than 20 mg/kg and a Potentiation (Rattus norvegicus [1]) of 50%.

Work on `Cc1ccccc1C1O[C@]2(CC[C@@H](N(C)C)CC2)c2ccccc21` (stereo not given in full) yielded an ED50 (Mus musculus) greater than 20 mg/kg and a Potentiation (Rattus norvegicus [1]) of 0%.

In the case of `Cc1ccc(C2O[C@]3(CC[C@@H](N(C)C)CC3)c3ccccc32)cc1` (stereo not given in full), the ED50 (Mus musculus) is reported as greater than 20 mg/kg and the Potentiation (Rattus norvegicus [1]) is reported as 33%.

`CCC1(c2ccccc2)O[C@]2(CC[C@@H](N(C)C)CC2)c2ccccc21` (stereo not given in full) showed an ED50 (Mus musculus) greater than 20 mg/kg and a Potentiation (Rattus norvegicus [1]) of 0%.

`CN(C)[C@H]1CC[C@]2(CC1)OC(c1ccc(Cl)cc1)c1ccccc12` (stereo not given in full) was tested, and the ED50 (Mus musculus) was greater than 20 mg/kg and the Potentiation (Rattus norvegicus [1]) was 0%.

For `CN(C)[C@H]1CC[C@]2(CC1)OC(c1ccc(F)cc1)c1ccccc12` (stereo not given in full), the ED50 (Mus musculus) was 8.4 mg/kg and the Potentiation (Rattus norvegicus [1]) was 50%.

`CN(C)[C@H]1CC[C@]2(CC1)OC(c1ccccc1)c1ccccc12` (stereo not given in full) gave an ED50 (Mus musculus) of 3.7 mg/kg and a Potentiation (Rattus norvegicus [1]) of 50%.

For `CN(C)[C@H]1CC[C@]2(CC1)OC(C)(c1ccccc1)c1ccccc12` (stereo not given in full), the ED50 (Mus musculus) was greater than 20 mg/kg and the Potentiation (Rattus norvegicus [1]) was 0%.

`CN(C)CCC=C1c2ccccc2CCc2ccccc21` [AMITRIPTYLINE] showed an ED50 (Mus musculus) of 1.5 mg/kg and an ED50 (Rattus norvegicus [2]) of 7.1 mg/kg.

With `CNCCCN1c2ccccc2CCc2ccccc21` [DESIPRAMINE] the ED50 (Mus musculus) was 0.3 mg/kg.
